The list is not random: actives were taken first. Their share in the collection is about 2%.
FXN GAA850 act = frataxin GAA850 promoter activation; HEK293 lucGAA850 FXN promoter luciferase reporter, 24 h; percent of 10 µM SAHA response; activation, % at 6 µM; 360,000 compounds, 0.56% hits; AID 540364;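 active means activation above the average of all compounds screened plus 3 SD, cutoff fixed separately per campaign, cut at about 7.5% in these data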;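 further: 0% = DMSO wells and 100% = 10 µM SAHA wells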
NR2E3 ag-1 = activates human NR2E3 receptor; Q9Y5X4; CHO-S Gal4-NCOR/VP16-NR2E3 two-hybrid, luciferase; inhibition of corepressor binding, % at 3.98 µM; 360,000 compounds, 0.35% hits; AID 602229;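 active means inhibition above the mean of all tested compounds plus 3 SD, cut at about 70% in these data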;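 further: 0% = DMSO with NR2E3 transfected cells and 100% = cells lacking NR2E3 construct; higher means lower luciferase signal from less NR2E3 corepressor binding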
Target sequence (Q9Y5X4 whole entry, looked up, the tested form may be a part): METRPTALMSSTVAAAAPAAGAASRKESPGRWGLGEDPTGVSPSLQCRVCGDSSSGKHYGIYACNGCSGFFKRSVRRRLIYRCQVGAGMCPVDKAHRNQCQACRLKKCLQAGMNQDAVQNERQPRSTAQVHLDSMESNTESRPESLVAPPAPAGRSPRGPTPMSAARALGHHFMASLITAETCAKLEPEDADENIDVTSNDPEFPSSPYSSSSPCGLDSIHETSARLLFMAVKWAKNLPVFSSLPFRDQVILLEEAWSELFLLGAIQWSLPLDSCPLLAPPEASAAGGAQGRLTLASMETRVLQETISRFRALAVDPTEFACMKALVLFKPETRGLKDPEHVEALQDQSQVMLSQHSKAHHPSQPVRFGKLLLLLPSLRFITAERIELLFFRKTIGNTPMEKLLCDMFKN
Myeloid diff MLP = compounds promoting myeloid differentiation; 360,000 compounds, 1% hits; calls only at 10 µM; ER-HoxA9 myeloid progenitors, lysozyme-GFP differentiation, flow cytometry;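 active means normalized GFP-positive differentiation at or above the plate's own cutoff, the solvent-only control mean plus 3 SD; inconclusive means no clear call, values can overlap the other calls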;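 further: cells exposed to compound for four days before flow analysis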
T cell HTS = T cell immune modulators affecting CD8 T cell-vesicle binding | 330,000 compounds, 0.068% hits | response (vesicle binding), % at 7 µM | 2C CD8+ T cell-vesicle binding, flow cytometry; stronger effect = lower value;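 active means response, share of CD8 T cells binding vesicles, and their 90th percentile fluorescence all below set limits, cut at about 80% in these data, passing the limit was not always enough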;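 further: values below 100% mean blocked vesicle binding to the CD8+ T cells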
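material = purified 2C TCR transgenic mouse naive CD8+ T cells | controls = Unloaded micro-vesicles (low), QL9 vesicles with 0.7% DMSO (high) | detection = cytometric PE anti-B7-1 and Alexa647 anti-CD8 signals after 1% paraformaldehyde fixation | incubation = binding step 1.5 h, 37 °C, antibody labelling 20 min, ice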
NR2E3 ag-2 = agonists of human nuclear receptor NR2E3. 320,000 compounds, 0.12% hits. inhibition of corepressor binding, % at 4.78 µM. AID 2300. GST-NR2E3/biotin-RetCOR TR-FRET, 1536-well;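 active means percent inhibition above the cutoff of mean plus 3 SD of all tested compounds, set per screening campaign, cut at about 20% in these data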;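 further: 0% = DMSO wells and 100% = biotin wells as full block of FRET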
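Format: 1536-well format; test system: GST-NR2E3 and biotin-RetCOR proteins; read-out basis: percent inhibition of TR-FRET ratio; timing: 5 h incubation at 4 °C; detection: time-resolved FRET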
Myeloid diff = compounds promoting myeloid differentiation | shares compounds with Myeloid diff MLP | ER-HoxA9 myeloid progenitors, GFP/Mac1 double-positive flow | calls only | 2,300 compounds, 2% hits;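 active means share of green or green-and-red cells above 9 and 9% in run 1 or 4 and 3% in run 2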
GFP autofluor = flagged as fluorescent in myeloid differentiation counter-screen. shares compounds with Myeloid diff MLP. ER-HoxA9 myeloid progenitors, no estrogen, GFP autofluorescence flow cytometry; vehicle wells 0%, positive control 100%. fluorescence response, % (no concentration beside the values). 2,300 compounds, 7.4% hits;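 active means over 5% cells positive for green fluorescent reporter, or over 2% positive for both it and APC stain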;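 further: range taken on the double positive population between DMSO and positive control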
* hit, by the source's call; i = inactive; ? = inconclusive; . = not tested or not shown; + = active, no number.

SMILES	FXN GAA850 act	NR2E3 ag-1	Myeloid diff MLP	T cell HTS	NR2E3 ag-2	Myeloid diff	GFP autofluor
CCOc1ccc(N2C(=O)CS/C2=N/NC(=O)COc2ccc3ccccc3c2)cc1	0	12	i	508	1	i	1
CCCCN(C(=O)C1CCN(C(=O)c2ccccc2C)CC1)c1c(N)n(CC(C)C)c(=O)[nH]c1=O	2	-1	i	.	.	.	.
COc1cc(/C=C/C(=O)OC(C)C(=O)c2ccccc2)cc(OC)c1OC (configuration not stated)	-2	-6	i	142	7	.	.
O=C(NC1CC1)c1sc2cc(Cl)ccc2c1Cl	1	-63	i	267	0	.	.
COc1cc(-c2nc3ccccc3s2)ccc1O	4	-86	i	796	-2	.	.
COc1ccc(Nc2cc(Nc3ccc(OC)cc3)ncn2)cc1	-1	31	i	205	-1	.	.
N#C/C(=N\Nc1ccccc1Cl)C(=O)c1ccccc1	2	47	i	189	-1	.	.
Cc1ccc(C)c2[nH]c(=O)c(C(c3nnnn3C(C)(C)C)N3CC=C(c4ccc(F)cc4)CC3)cc12 (configuration not stated)	2	-23	+	.	.	i	1
CCc1nnc(NC(=O)CN2CCCC(C)C2)s1 (configuration not stated)	1	-17	i	174	0	.	.
CO/N=C\CC(=O)Nc1ccc(F)cc1	0	-18	i	531	-1	.	.
Cc1c(NC(=O)C2CCCN2S(=O)(=O)c2cccc3nsnc23)cccc1C(=O)O (configuration not stated)	0	5	+	i	2	i	0
Clc1cccc(CN2CCN(c3ncccn3)CC2)c1Cl	1	-22	i	90	3	.	.
Cc1cc(Cl)c(C)c(S(=O)(=O)N2CCN(C(=O)C3CCCO3)CC2)c1Cl (configuration not stated)	4	-2	+	381	5	i	0
O=C(CSc1nnc(-c2c[nH]c3ccccc23)o1)NCC1CCCO1 (configuration not stated)	0	3	i	256	6	.	.
COc1cccc(NC(=S)N2CCN(C(c3ccccc3)c3ccccc3)CC2)c1	1	40	i	255	-1	i	0
CNc1nc(NCc2cccc(OC)c2)c2sccc2n1	1	13	i	.	.	.	.
Cc1cc(C(=O)COc2ccc(F)cc2Br)c(C)n1C1CC1	3	-48	i	.	.	i	2
CC(C)(C)CNC(=O)c1cccc2c1C(=O)c1ccc(N3CCCC3)cc1S2(=O)=O	-1	8	i	272	.	.	.
O=C(NCc1ccccc1)c1ccc(C(=O)NCc2ccccc2)cc1	0	-14	i	.	.	.	.
O=C(Nc1ccc([N+](=O)[O-])cc1)C1CC1(c1ccccc1)c1ccccc1 (configuration not stated)	0	-13	i	331	0	.	.
Cc1nn(-c2ccccc2)c(N2CCCC2)c1/C=N/NC(=S)Nc1ccccc1F	0	-74	+	185	-1	+	1
COc1ccc(-c2csc(C(O)c3ccc(F)c(F)c3)n2)cn1 (configuration not stated)	2	23	+	.	.	i	1
O=c1cc(-c2ccc(O)cc2)oc2c(O)c(O)c(O)c(O)c12	0	-6	i	164	4	i	1
COc1ccc(C(=O)NC(=S)Nc2ccc(S(=O)(=O)Nc3cc(OC)nc(OC)n3)cc2)cc1	4	15	+	213	5	i	0
CC(C)n1nc(C(=O)OCC(=O)NCCc2ccc(S(N)(=O)=O)cc2)c2ccccc2c1=O	1	21	i	.	.	.	.
SMILES	FXN GAA850 act	NR2E3 ag-1	Myeloid diff MLP	T cell HTS	NR2E3 ag-2	Myeloid diff	GFP autofluor
COc1ccc(CCNC2CC(=O)N(CCc3ccc(OC)c(OC)c3)C2=O)cc1OC (configuration not stated)	-2	-5	i	.	.	.	.
O=c1[nH]c(=S)[nH]c2c1C(c1ccc(Cl)cc1)OC(CCc1ccccc1)C2 (configuration not stated)	.	-47	i	.	.	.	.
CCc1ccc([C@@H]2CC=C(C(=O)O)[C@H](c3ccc(C)cc3)N2S(=O)(=O)c2ccc(C)cc2)cc1	1	46	i	267	.	.	.
COCc1c(C)cc(C)c(/C=N/O)c1C	0	-19	i	435	5	i	2
CCC(=O)c1cn(CC(=O)Nc2ccccc2Cl)c2ccccc12	-1	11	+	147	3	i	2.1*
O=C(NC1CCCCC1)C(c1ccco1)N(CCc1ccccc1)C(=O)C(F)(F)F (configuration not stated)	-2	2	i	260	3	i	0
COc1ccc(S(=O)(=O)N2CCOC2CNC(=O)C(=O)NCc2ccccn2)cc1OC (configuration not stated)	1	-18	+	.	.	i	0
COc1ccc(S(=O)(=O)Nc2cccc(-c3ccc4nncn4n3)c2)cc1	-4	-30	i	314	-2	i	0
OC[C@@H]1CN(Cc2ccccc2)C[C@H](n2cnc3c(NCc4ccco4)ncnc32)O1	1	10	+	.	.	i	0
C=CCNC(=S)/N=c1/ccccn1CC	3	8	i	500	2	i	4
Cc1c(/C=N/Nc2nc3ccccc3[nH]2)c2ccccc2n1C	6	16	i	430	-3	.	.
COC(=O)CC1Nc2ccccc2SC1=O (configuration not stated)	4	-3	i	248	3	i	0
COc1ccc(COc2ccsc2C(=O)Nc2ccc(Cl)cc2)cc1	1	-28	i	376	-1	i	0
COc1ccccc1-n1cc(CN2CCN(CC=C(C)C)C(CCO)C2)cn1 (configuration not stated)	0	-1	i	637	-1	.	.
CC1=[N+](CC(=O)c2ccccc2)CCn2cccc21	1	-27	+	308	6	i	1
O=C(CSc1nnnn1-c1ccc(F)cc1)Nc1ccc(N2CCOCC2)c(Cl)c1	0	45	+	248	-4	i	0

Bioassay records from PubChem BioAssay.
